# Assay results reported in ChEMBL document CHEMBL3997774, “Identification of Picrasidine C as a Subtype-Selective PPARα Agonist” (J Nat Prod, 2016).
# Activity calls are given as the source filed them. The calls are words filed in the database; no cut-off is given here.
# Assays:
# Format in all cases: cell-based
# [1] = target: T1, Peroxisome proliferator-activated receptor alpha (Homo sapiens) (UniProt Q07869); test: Agonist activity at GAL4-DBD fused human PPARalpha-LBD (159 to 468 residues) expressed in human HepG2 cells after 24 hrs by dual luciferase reporter gene based mammalian one hybrid assay relative to control
# T1 sequence (whole entry): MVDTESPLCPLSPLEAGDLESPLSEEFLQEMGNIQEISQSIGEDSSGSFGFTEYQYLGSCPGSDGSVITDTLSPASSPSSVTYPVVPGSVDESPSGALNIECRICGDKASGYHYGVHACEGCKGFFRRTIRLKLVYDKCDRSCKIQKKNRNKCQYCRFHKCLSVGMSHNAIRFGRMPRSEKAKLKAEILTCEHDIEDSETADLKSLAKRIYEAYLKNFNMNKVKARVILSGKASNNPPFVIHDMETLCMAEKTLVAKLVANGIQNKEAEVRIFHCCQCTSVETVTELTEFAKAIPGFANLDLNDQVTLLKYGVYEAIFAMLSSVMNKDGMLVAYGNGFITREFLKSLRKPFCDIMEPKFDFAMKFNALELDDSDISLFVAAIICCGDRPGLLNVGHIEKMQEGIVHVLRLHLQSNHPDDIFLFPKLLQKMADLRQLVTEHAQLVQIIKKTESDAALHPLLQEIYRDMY
# How it was run: (§1)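 HepG2 cells (DMEM, 10% FBS) transfected with GAL4-DBD/human PPAR-LBD expression vector (0.05 μg), GALRE-luc reporter (0.1 μg) and pGL4.74 Renilla (0.01 μg). After overnight incubation, 0.1–20 μM compound or 0.1% DMSO for 24 h. Dual-luciferase readout, firefly normalized to Renilla. Fold activation over solvent, four independent transfections (mean ± SD, n = 4).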
# [2] = target: T1, Peroxisome proliferator-activated receptor alpha (Homo sapiens); test: Agonist activity at GAL4-DBD fused human PPARalpha-LBD (159 to 468 residues) expressed in human HepG2 cells at 10 uM after 24 hrs by dual luciferase reporter gene based mammalian one hybrid assay relative to control; how it was run: as §1
# [3] = target: T2, Peroxisome proliferator-activated receptor delta (Homo sapiens, UniProt Q03181); test: Agonist activity at GAL4-DBD fused human PPARbeta/delta-LBD (136 to 441 residues) expressed in human HepG2 cells at 0.1 to 20 uM after 24 hrs by luciferase reporter gene based mammalian one hybrid assay relative to control; how it was run: as §1
# T2 sequence (Q03181 whole entry): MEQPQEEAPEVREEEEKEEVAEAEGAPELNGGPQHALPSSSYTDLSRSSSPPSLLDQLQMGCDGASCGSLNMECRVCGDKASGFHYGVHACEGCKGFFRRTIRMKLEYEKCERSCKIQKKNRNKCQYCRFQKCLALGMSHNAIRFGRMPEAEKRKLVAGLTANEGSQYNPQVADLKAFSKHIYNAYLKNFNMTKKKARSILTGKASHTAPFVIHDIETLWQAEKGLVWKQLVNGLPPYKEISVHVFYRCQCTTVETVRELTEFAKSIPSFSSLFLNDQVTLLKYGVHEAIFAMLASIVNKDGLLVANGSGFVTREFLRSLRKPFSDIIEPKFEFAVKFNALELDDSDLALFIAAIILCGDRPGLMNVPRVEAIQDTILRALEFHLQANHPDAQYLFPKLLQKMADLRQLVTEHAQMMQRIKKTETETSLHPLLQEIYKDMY
# [4] = target: T3, Peroxisome proliferator-activated receptor gamma (Homo sapiens, UniProt P37231); test: Agonist activity at GAL4-DBD fused human PPARgamma-LBD (157 to 475 residues) expressed in human HepG2 cells at 0.1 to 20 uM after 24 hrs by luciferase reporter gene based mammalian one hybrid assay relative to control; how it was run: as §1
# T3 sequence (P37231 whole entry): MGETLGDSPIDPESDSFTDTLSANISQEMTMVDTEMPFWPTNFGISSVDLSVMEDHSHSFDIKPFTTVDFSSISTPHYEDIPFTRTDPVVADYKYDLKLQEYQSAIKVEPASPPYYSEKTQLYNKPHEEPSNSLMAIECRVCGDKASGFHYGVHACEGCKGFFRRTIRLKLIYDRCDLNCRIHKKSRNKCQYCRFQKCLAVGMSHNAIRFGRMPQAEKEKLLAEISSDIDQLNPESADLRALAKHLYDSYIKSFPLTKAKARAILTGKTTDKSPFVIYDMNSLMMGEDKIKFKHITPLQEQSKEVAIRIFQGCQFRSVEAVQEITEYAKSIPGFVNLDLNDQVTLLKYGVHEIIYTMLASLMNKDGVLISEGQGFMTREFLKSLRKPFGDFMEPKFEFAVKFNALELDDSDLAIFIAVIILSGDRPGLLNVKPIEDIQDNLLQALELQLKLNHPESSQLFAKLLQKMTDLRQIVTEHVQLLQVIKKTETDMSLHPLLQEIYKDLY
# [5] = target: T4, Peroxisome proliferator-activated receptor delta (Homo sapiens) (UniProt Q03181); test: Antagonist activity at GAL4-DBD fused human PPARbeta/delta-LBD (136 to 441 residues) expressed in human HepG2 cells assessed as inhibition of GW0742-induced receptor activation at 10 uM by luciferase reporter gene based mammalian one hybrid assay
# T4 sequence (whole entry): T2 sequence (Q03181 whole entry)
# How it was run: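 HepG2 cells transfected with GAL4/PPARβ/δ-LBD vector (0.05 μg), GALRE-luc (0.1 μg) and pGL4.74 (0.01 μg). Treated 24 h with 10 μM compound, 10 μM GW0742, or both together, vs 0.1% DMSO. Dual-luciferase, Renilla-normalized. Fold over solvent, four transfections (mean ± SD, n = 4).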
# [6] = target: T1, Peroxisome proliferator-activated receptor alpha (Homo sapiens); test: Agonist activity at full length human N-terminal Myc-tagged PPARalpha expressed in human HepG2 cells coexpressing RXRalpha assessed as transcriptional activation of PPRE at 10 uM incubated for 24 hrs by dual luciferase reporter gene assay
# How it was run: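 HepG2 cells co-transfected with PPRE-luc reporter (0.1 μg), PPARα and RXRα expression vectors (0.05 μg each) and pGL4.74 (0.01 μg). Treated 24 h with test compound or 0.1% DMSO. Dual-luciferase readout, firefly/Renilla. Fold activation over solvent, four independent transfections (mean ± SD, n = 4).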
# [7] = target: T1, Peroxisome proliferator-activated receptor alpha (Homo sapiens); test: Agonist activity at PPARalpha in human THP1 cells assessed as induction of CPT-1 mRNA expression after 24 hrs by RT-qPCR analysis
# How it was run: (§2)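 THP-1 cells (RPMI-1640, 10% FBS) differentiated with 200 nM PMA for 48 h, then treated 24 h with compound (1, 10, 20 μM; reference 50 μM) or 0.1% DMSO. Total RNA extracted, reverse transcribed. SYBR qPCR, 40 cycles (98 °C 5 s, 55 °C 20 s, 72 °C 30 s). Normalized to β-actin mRNA. Fold over solvent, n = 4 (mean ± SD).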
# [8] = target: T1, Peroxisome proliferator-activated receptor alpha (Homo sapiens); test: Agonist activity at PPARalpha in human THP1 cells assessed as induction of PDK4 mRNA expression after 24 hrs by RT-qPCR analysis; how it was run: as §2
# [9] = target: T1, Peroxisome proliferator-activated receptor alpha (Homo sapiens); test: Agonist activity at PPARalpha in human THP1 cells assessed as induction of ABCA1 mRNA expression after 24 hrs by RT-qPCR analysis; how it was run: as §2
# [10] = target: T1, Peroxisome proliferator-activated receptor alpha (Homo sapiens); test: Agonist activity at PPARalpha in human THP1 cells assessed as induction of PDK4 mRNA expression at 20 uM in presence of MK-886 after 24 hrs by RT-qPCR analysis
# How it was run: (§3)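 PMA-differentiated THP-1 cells (200 nM, 48 h) pretreated 1 h with MK-886 (200 μM), then given compound or 0.1% DMSO for 24 h. Target mRNA measured by SYBR RT-qPCR and normalized to β-actin. Fold induction over solvent, four experiments (mean ± SD, n = 4).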
# [11] = target: T1, Peroxisome proliferator-activated receptor alpha (Homo sapiens); test: Agonist activity at PPARalpha in human THP1 cells assessed as induction of CPT-1 mRNA expression at 20 uM in presence of MK-886 after 24 hrs by RT-qPCR analysis; how it was run: as §3
# [12] = target: T1, Peroxisome proliferator-activated receptor alpha (Homo sapiens); test: Agonist activity at PPARalpha in human THP1 cells assessed as induction of ABCA1 mRNA expression at 20 uM in presence of MK-886 after 24 hrs by RT-qPCR analysis; how it was run: as §3
# [13] = target: T1, Peroxisome proliferator-activated receptor alpha (Homo sapiens); test: Agonist activity at PPARalpha in human THP1 cells assessed as induction of PPARalpha mRNA expression after 24 hrs by RT-qPCR analysis; how it was run: as §2
# [14] = target: T1, Peroxisome proliferator-activated receptor alpha (Homo sapiens); test: Agonist activity at PPARalpha in human THP1 cells assessed as induction of PPARalpha mRNA expression at 20 uM in presence of MK-886 after 24 hrs by RT-qPCR analysis; how it was run: as §3
# HepG2 = test: Cytotoxicity against human HepG2 cells assessed as reduction in cell viability at 10 uM after 24 hrs by MTS assay; conditions: hepg2, 24 h
# THP-1 = test: Cytotoxicity against PMA-differentiated human THP1 cells assessed as reduction in cell viability at 10 uM after 24 hrs by MTS assay; conditions: thp-1, 24 h
Structure (SMILES),Activity [1],Activity [2],Activity [3],Activity [4],inhibition [5],Activity [6],Activity [7],Activity [8],Activity [9],Activity [10],Activity [11],Activity [12],Activity [13],Activity [14],Activity (HepG2),Activity (THP-1)
COc1cccc2c1[nH]c1c(CCC(OC)C(=O)c3nccc4c3[nH]c3ccccc34)ncc(OC)c12 (configuration not stated) [PICRASIDINE C],Dose-dependent effect,Active,Not Active,Not Active,inactive,Active,Dose-dependent effect,Dose-dependent effect,Dose-dependent effect,inactive,inactive,inactive,Dose-dependent effect,inactive,Non-Toxic,Non-Toxic
Cc1cccc(Nc2cc(Cl)nc(SCC(=O)O)n2)c1C,,Active,,,,,,,,,,,,,,
